14 compounds from ChEMBL document CHEMBL3603773, “Synthesis of novel triazoles and a tetrazole of escitalopram as cholinesterase inhibitors” (Bioorg Med Chem, 2015) can be followed below.

Each structure is given as a SMILES string.

T1 sequence (P06276 whole entry): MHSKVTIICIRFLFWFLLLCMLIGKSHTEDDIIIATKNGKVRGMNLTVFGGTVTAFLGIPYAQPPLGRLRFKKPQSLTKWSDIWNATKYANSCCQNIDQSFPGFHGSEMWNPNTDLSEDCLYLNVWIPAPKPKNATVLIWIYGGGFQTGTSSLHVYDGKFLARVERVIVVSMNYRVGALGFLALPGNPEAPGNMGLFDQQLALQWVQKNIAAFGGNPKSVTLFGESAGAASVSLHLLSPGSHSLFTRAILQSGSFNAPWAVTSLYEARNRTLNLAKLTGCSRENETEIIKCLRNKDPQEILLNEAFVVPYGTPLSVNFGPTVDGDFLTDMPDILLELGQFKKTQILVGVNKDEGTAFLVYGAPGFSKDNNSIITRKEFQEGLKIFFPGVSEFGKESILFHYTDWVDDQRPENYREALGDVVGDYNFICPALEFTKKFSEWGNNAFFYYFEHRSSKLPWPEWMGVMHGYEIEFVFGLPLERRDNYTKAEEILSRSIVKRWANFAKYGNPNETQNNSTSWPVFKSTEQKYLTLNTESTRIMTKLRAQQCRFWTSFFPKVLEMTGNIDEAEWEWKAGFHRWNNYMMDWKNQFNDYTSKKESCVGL

One assay has as its target T1, Cholinesterase (Homo sapiens, UniProt P06276). Nature of the assay: Inhibition of BChE (unknown origin) using butyrylthiocholine chloride as substrate at 0.5 mM preincubated for 30 mins before substrate addition measured after 30 mins by Ellman method relative to control.
Consider `CN(C)CCC[C@@]1(c2ccc(F)cc2)OCc2cc(-c3nnc(-c4ccc(O)cc4)[nH]3)ccc21`, for which the inhibition amounted to 78.7%.

In turn, `CN(C)CCC[C@@]1(c2ccc(F)cc2)OCc2cc(-c3nnc(-c4ccc(Br)cc4)[nH]3)ccc21` showed an inhibition of 50.6%.

As for `CN(C)CCC[C@@]1(c2ccc(F)cc2)OCc2cc(-c3nnc(-c4ccc([N+](=O)[O-])cc4)[nH]3)ccc21`, the inhibition came out at 69.7%.

Turning to `CN(C)CCC[C@@]1(c2ccc(F)cc2)OCc2cc(-c3nnc(-c4ccccc4O)[nH]3)ccc21`, the inhibition came to 80.7%.

Compound `CN(C)CCC[C@@]1(c2ccc(F)cc2)OCc2cc(-c3nnc(-c4ccccc4Br)[nH]3)ccc21` showed an inhibition of 75%.

`CN(C)CCC[C@@]1(c2ccc(F)cc2)OCc2cc(-c3nnc(-c4cccc(F)c4)[nH]3)ccc21` yielded an inhibition of 82.9%.

`CN(C)CCC[C@@]1(c2ccc(F)cc2)OCc2cc(-c3nnc(-c4ccc(Cl)cc4)[nH]3)ccc21` returned an inhibition of 73.7%.

`COc1cccc(-c2nnc(-c3ccc4c(c3)CO[C@@]4(CCCN(C)C)c3ccc(F)cc3)[nH]2)c1` yielded an inhibition of 91%.

The compound `CN(C)CCC[C@@]1(c2ccc(F)cc2)OCc2cc(-c3nnc(-c4ccc(N)cc4)[nH]3)ccc21` returned an inhibition of 72.1%.

Turning to `COc1ccc(-c2nnc(-c3ccc4c(c3)CO[C@@]4(CCCN(C)C)c3ccc(F)cc3)[nH]2)cc1`, the inhibition came to 81.2%.

For `CN(C)CCC[C@@]1(c2ccc(F)cc2)OCc2cc(-c3nnc(-c4ccc(I)cc4)[nH]3)ccc21`, the inhibition is 85.6%.

`CN(C)CCC[C@@]1(c2ccc(F)cc2)OCc2cc(-c3nnc(-c4cccc(Br)c4)[nH]3)ccc21` yielded an inhibition of 85.5%.

With `CN(C)CCC[C@@]1(c2ccc(F)cc2)OCc2cc(-c3nnc(-c4ccccc4I)[nH]3)ccc21`, the inhibition came to 84.5%.

The compound `CN(C)CCC[C@@]1(c2ccc(F)cc2)OCc2cc(-c3nnc(-c4ccccc4N)[nH]3)ccc21` returned an inhibition of 71.7%.

In another assay the target is T2, Acetylcholinesterase (Homo sapiens, UniProt P22303). Nature of the assay: Inhibition of AChE (unknown origin) using acetylthiocholine iodide as substrate at 0.5 mM preincubated for 30 mins before substrate addition measured after 30 mins by Ellman method relative to control.
T2 sequence (P22303 whole entry): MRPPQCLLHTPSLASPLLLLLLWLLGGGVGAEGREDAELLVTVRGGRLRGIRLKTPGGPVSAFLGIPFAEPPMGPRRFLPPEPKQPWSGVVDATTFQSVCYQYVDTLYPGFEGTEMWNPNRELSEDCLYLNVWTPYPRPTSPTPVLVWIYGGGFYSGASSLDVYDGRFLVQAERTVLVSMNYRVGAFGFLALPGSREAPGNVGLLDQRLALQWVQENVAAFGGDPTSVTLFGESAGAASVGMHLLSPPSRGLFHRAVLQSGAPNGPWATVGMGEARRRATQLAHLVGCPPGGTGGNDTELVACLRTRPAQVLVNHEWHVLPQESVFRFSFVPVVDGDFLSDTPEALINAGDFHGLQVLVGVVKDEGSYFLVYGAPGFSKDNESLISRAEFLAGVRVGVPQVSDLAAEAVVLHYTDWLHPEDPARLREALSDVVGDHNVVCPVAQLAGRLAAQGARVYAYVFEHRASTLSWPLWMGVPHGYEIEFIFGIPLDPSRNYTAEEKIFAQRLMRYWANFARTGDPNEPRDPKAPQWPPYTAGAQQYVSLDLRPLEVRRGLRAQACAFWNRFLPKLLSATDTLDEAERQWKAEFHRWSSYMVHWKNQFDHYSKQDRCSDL
The compound `CN(C)CCC[C@@]1(c2ccc(F)cc2)OCc2cc(-c3nnc(-c4ccc(O)cc4)[nH]3)ccc21` displayed an inhibition of 59.2%.

In the case of `CN(C)CCC[C@@]1(c2ccc(F)cc2)OCc2cc(-c3nnc(-c4ccc(Br)cc4)[nH]3)ccc21`, the inhibition turned out to be 15.6%.

Compound `CN(C)CCC[C@@]1(c2ccc(F)cc2)OCc2cc(-c3nnc(-c4ccc([N+](=O)[O-])cc4)[nH]3)ccc21` yielded an inhibition of 16.2%.

`CN(C)CCC[C@@]1(c2ccc(F)cc2)OCc2cc(-c3nnc(-c4ccccc4O)[nH]3)ccc21` registered an inhibition of 16.3%.

On to `CN(C)CCC[C@@]1(c2ccc(F)cc2)OCc2cc(-c3nnc(-c4ccccc4Br)[nH]3)ccc21`, for which the inhibition stood at 19.4%.

`CN(C)CCC[C@@]1(c2ccc(F)cc2)OCc2cc(-c3nnc(-c4cccc(F)c4)[nH]3)ccc21` showed an inhibition of 32.2%.

In turn, `CN(C)CCC[C@@]1(c2ccc(F)cc2)OCc2cc(-c3nnc(-c4ccc(Cl)cc4)[nH]3)ccc21` gave an inhibition of 91.6%.

`COc1cccc(-c2nnc(-c3ccc4c(c3)CO[C@@]4(CCCN(C)C)c3ccc(F)cc3)[nH]2)c1` gave an inhibition of 89.7%.

On to `CN(C)CCC[C@@]1(c2ccc(F)cc2)OCc2cc(-c3nnc(-c4ccc(N)cc4)[nH]3)ccc21`, for which the inhibition was 15.3%.

The compound `COc1ccc(-c2nnc(-c3ccc4c(c3)CO[C@@]4(CCCN(C)C)c3ccc(F)cc3)[nH]2)cc1` came in with an inhibition of 10.3%.

Compound `CN(C)CCC[C@@]1(c2ccc(F)cc2)OCc2cc(-c3nnc(-c4ccc(I)cc4)[nH]3)ccc21` had an inhibition of 30.5%.

As for `CN(C)CCC[C@@]1(c2ccc(F)cc2)OCc2cc(-c3nnc(-c4cccc(Br)c4)[nH]3)ccc21`, the inhibition worked out at 37.9%.

For the compound `CN(C)CCC[C@@]1(c2ccc(F)cc2)OCc2cc(-c3nnc(-c4ccccc4I)[nH]3)ccc21`, the inhibition stood at 72.3%.

Compound `CN(C)CCC[C@@]1(c2ccc(F)cc2)OCc2cc(-c3nnc(-c4ccccc4N)[nH]3)ccc21` registered an inhibition of 70.2%.

The target of the next assay is Cholinesterases; ACHE & BCHE (Homo sapiens) (UniProt P06276+P22303). As to the kind of experiment: Selectivity ratio of IC50 for AChE (unknown origin) to IC50 for BChE (unknown origin). An outline of the steps: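 Ratio of IC50 for AChE to IC50 for BChE, both measured by Ellman assay. Each IC50 is the mean of three independent experiments.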
Sequence of Cholinesterases; ACHE & BCHE (Homo sapiens) (P06276 whole entry, looked up): as the sequence (P06276 whole entry) above
Sequence of Cholinesterases; ACHE & BCHE (Homo sapiens) (P22303 whole entry, looked up): as the sequence (P22303 whole entry) above
`CN(C)CCC[C@@]1(c2ccc(F)cc2)OCc2cc(-c3nnc(-c4ccc(O)cc4)[nH]3)ccc21`: the Ratio IC50 amounted to 2.76.

As for `CN(C)CCC[C@@]1(c2ccc(F)cc2)OCc2cc(-c3nnc(-c4cccc(F)c4)[nH]3)ccc21`, the Ratio IC50 is below 11.2.

For `CN(C)CCC[C@@]1(c2ccc(F)cc2)OCc2cc(-c3nnc(-c4ccc(Cl)cc4)[nH]3)ccc21`, the Ratio IC50 was 0.044.

`COc1cccc(-c2nnc(-c3ccc4c(c3)CO[C@@]4(CCCN(C)C)c3ccc(F)cc3)[nH]2)c1`: the Ratio IC50 came to 1.2.

Turning to `CN(C)CCC[C@@]1(c2ccc(F)cc2)OCc2cc(-c3nnc(-c4ccc(I)cc4)[nH]3)ccc21`, the Ratio IC50 is above 3.11.

For the compound `CN(C)CCC[C@@]1(c2ccc(F)cc2)OCc2cc(-c3nnc(-c4cccc(Br)c4)[nH]3)ccc21`, the Ratio IC50 is below 6.41.

On to `CN(C)CCC[C@@]1(c2ccc(F)cc2)OCc2cc(-c3nnc(-c4ccccc4I)[nH]3)ccc21`, for which the Ratio IC50 was found to be 12.

In the case of `CN(C)CCC[C@@]1(c2ccc(F)cc2)OCc2cc(-c3nnc(-c4ccccc4N)[nH]3)ccc21`, the Ratio IC50 turned out to be 3.25.

A further assay concerns the target T1, Cholinesterase. Nature of the assay: Inhibition of BChE (unknown origin) using butyrylthiocholine chloride as substrate […] measured after 30 mins by Ellman method.
In turn, `CN(C)CCC[C@@]1(c2ccc(F)cc2)OCc2cc(-c3nnc(-c4ccc(O)cc4)[nH]3)ccc21` returned an IC50 of 140 µM.

The compound `CN(C)CCC[C@@]1(c2ccc(F)cc2)OCc2cc(-c3nnc(-c4ccc(Br)cc4)[nH]3)ccc21` had an IC50 of 492 µM.

As to `CN(C)CCC[C@@]1(c2ccc(F)cc2)OCc2cc(-c3nnc(-c4ccc([N+](=O)[O-])cc4)[nH]3)ccc21`, the concentration for half-maximal inhibition (IC50) worked out at 106 µM.

As to `CN(C)CCC[C@@]1(c2ccc(F)cc2)OCc2cc(-c3nnc(-c4ccccc4O)[nH]3)ccc21`, the half-inhibitory concentration (IC50) came out at 102 µM.

In turn, `CN(C)CCC[C@@]1(c2ccc(F)cc2)OCc2cc(-c3nnc(-c4ccccc4Br)[nH]3)ccc21` gave an IC50 of 141 µM.

With `CN(C)CCC[C@@]1(c2ccc(F)cc2)OCc2cc(-c3nnc(-c4cccc(F)c4)[nH]3)ccc21`, the IC50 worked out at 44.8 µM.

The compound `CN(C)CCC[C@@]1(c2ccc(F)cc2)OCc2cc(-c3nnc(-c4ccc(Cl)cc4)[nH]3)ccc21` gave an IC50 of 151 µM.

As for `COc1cccc(-c2nnc(-c3ccc4c(c3)CO[C@@]4(CCCN(C)C)c3ccc(F)cc3)[nH]2)c1`, the IC50 stood at 103 µM.

`CN(C)CCC[C@@]1(c2ccc(F)cc2)OCc2cc(-c3nnc(-c4ccc(N)cc4)[nH]3)ccc21` displayed an IC50 of 119 µM.

As for `COc1ccc(-c2nnc(-c3ccc4c(c3)CO[C@@]4(CCCN(C)C)c3ccc(F)cc3)[nH]2)cc1`, half-maximal inhibition (IC50) was put at 168 µM.

For the compound `CN(C)CCC[C@@]1(c2ccc(F)cc2)OCc2cc(-c3nnc(-c4ccc(I)cc4)[nH]3)ccc21`, the IC50 was 161 µM.

In the case of `CN(C)CCC[C@@]1(c2ccc(F)cc2)OCc2cc(-c3nnc(-c4cccc(Br)c4)[nH]3)ccc21`, the IC50 came out at 78 µM.

The compound `CN(C)CCC[C@@]1(c2ccc(F)cc2)OCc2cc(-c3nnc(-c4ccccc4I)[nH]3)ccc21` had an IC50 of 25.9 µM.

Consider `CN(C)CCC[C@@]1(c2ccc(F)cc2)OCc2cc(-c3nnc(-c4ccccc4N)[nH]3)ccc21`, for which 111 µM corresponded to half-maximal inhibition (IC50).

Another assay has as its target T2, Acetylcholinesterase. Nature of the assay: Inhibition of AChE (unknown origin) using acetylthiocholine iodide as substrate […] measured after 30 mins by Ellman method.
In the case of `CN(C)CCC[C@@]1(c2ccc(F)cc2)OCc2cc(-c3nnc(-c4ccc(O)cc4)[nH]3)ccc21`, the IC50 was 388 µM.

Regarding `CN(C)CCC[C@@]1(c2ccc(F)cc2)OCc2cc(-c3nnc(-c4cccc(F)c4)[nH]3)ccc21`, the IC50 is below 500 µM.

As to `CN(C)CCC[C@@]1(c2ccc(F)cc2)OCc2cc(-c3nnc(-c4ccc(Cl)cc4)[nH]3)ccc21`, it took 6.71 µM to reach half-maximal inhibition (IC50).

In the case of `COc1cccc(-c2nnc(-c3ccc4c(c3)CO[C@@]4(CCCN(C)C)c3ccc(F)cc3)[nH]2)c1`, the IC50 is 124 µM.

`CN(C)CCC[C@@]1(c2ccc(F)cc2)OCc2cc(-c3nnc(-c4ccc(I)cc4)[nH]3)ccc21` returned an IC50 above 500 µM.

Compound `CN(C)CCC[C@@]1(c2ccc(F)cc2)OCc2cc(-c3nnc(-c4cccc(Br)c4)[nH]3)ccc21` returned an IC50 below 500 µM.

In turn, `CN(C)CCC[C@@]1(c2ccc(F)cc2)OCc2cc(-c3nnc(-c4ccccc4I)[nH]3)ccc21` returned an IC50 of 310 µM.

The compound `CN(C)CCC[C@@]1(c2ccc(F)cc2)OCc2cc(-c3nnc(-c4ccccc4N)[nH]3)ccc21` registered an IC50 of 360 µM.
